Assay results as given in the EternaBench riboswitch data.

System: MS2 coat protein
Assay: apparent Kd, MS2 coat protein; higher = weaker binding; RNA-MaP array; FMN 200 µM where present
Outline: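 On Illumina sequencing-chip clusters, designs were transcribed by stalled E. coli RNA polymerase and titrated with SNAP-549-labelled MS2 coat protein (0.7 or 1.5 nM, doubling to 3 µM), without and then with constant ligand, in 100 mM Tris-HCl pH 7.5, 80 mM KCl, 4 mM MgCl2, BSA, DTT, yeast tRNA and Tween-20. Apparent Kd is the median of filtered per-cluster curve fits to green signal normalised to red-channel RNA signal and control-cluster median Fmax.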

[1] = designed as: ON switch for flavin mononucleotide, no ligand
[2] = ligand present: flavin mononucleotide, designed as: ON switch for flavin mononucleotide
[3] = designed as: OFF switch for flavin mononucleotide, no ligand
[4] = ligand present: flavin mononucleotide, designed as: OFF switch for flavin mononucleotide

Sequence | apparent Kd [1] [nM] | apparent Kd [2] [nM] | apparent Kd [3] [nM] | apparent Kd [4] [nM]
GCUCUAUGCGAGAAGGCGUGCAACAUGAGGAUCACCCAUGUCAGAGAUAUGAGGAUAUUGCAUAGAGCAAAAGACGGAAACGUC | 6.68 | 4.48 |  | 
GCUCUUGUCAAGAAGGGCUCGCGGUACGCUGCAGCAGGAUAUUGACAUGAGGAUCACCCAUGUCGACCGGAACAUCAUUGAGGG |  |  | 26.2 | 178
GCUGACGAUGUAGGAUAUCUCGACGAUAAGUCGAGAGAAGGACAUGAGGAUCACCCAUGUAACUCUACGUCAGCGAGGAAACUC |  |  | 16.8 | 18
GCUGCAAAGUAAGGAUAUGCCUAGGAAACCUAGGCAGAAGGUACAUGAGGAUCACCCAUGUUAACCCAAAGGGAAUAAAGCAGC |  |  | 15.8 | 25.3
GCUGCAUAGGCAGGAUAUGCAAUAAUUCGAAUAAAAUAUAACGAAUUAACAUGAGGAUCACCCAUGUAGAAGGGCCUGUGCAGC |  |  | 5.51 | 4.99
GCUGCAUAUGAGAAGGCGAUCAUGAAACAUGAUCGAGGAUAUCAUGUUUACAUGAGGAUCACCCAUGUAUGGGUAUAAUGCAGC | 492 | 14 |  | 
GCUGGACAAGGAUAUGCAUUCGUGCUUCGGCACGUAAGGUCACAUGAGGAUCACCCAUGUAGAAGGUGUCCAGC |  |  | 18.6 | 34
GCUGGUCAAGGAUAUAUAUGACGUGCUUCGGCACGAAGAUCACAUGAGGAUCACCCAUGUAGAAGGUGACCAGC |  |  | 96.9 | 793
GCUGGUCGAGGAUAUACAUGACGUGCUUCGGCACGAGGUCUACAUGAGGAUCACCCAUGUAGAAGGCGACCAGC |  |  | 30.8 | 225
GCUGGUCGAGGAUAUAUAUGACGUGCUUCGGCACGAAGAUCACAUGAGGAUCACCCAUGUAGAAGGUGACCAGC |  |  | 53.8 | 267
GCUGUCGCAUGAGGAUAUGGUCAGCUUUGCUGACCAGAAGGCAUGUCAAUAGACAUGAGGAUCACCCAUGUAGUUUGGGCGGCU | 985 | 99.2 |  | 
GCUUCCCAUGUGAGGAUAUGUAGGGUUAACCCGAGGCAGAAGGCACAUGAGGAUCACCCAUGUUAAAACUUCUA |  |  | 29 | 60.6
GCUUGGCGAGGAUAUACAUGAGGAUCACCCAUGUGAGAGAAUAAAGUGAGGAAGAAAAGUAGAAGGCGCUGAGG |  |  | 54 | 271
GCUUUAUAGAUCCAUUUUAACAACAUGAGGAUCACCCAUGUGCAGGAUAUCGAUUGUUUUAUUUUCGAGAAGGGCAAAUUCAGC |  |  | 35.2 | 87.7
GGAAAACAUGAGGAUCACCCAUGUGAAAACGUGGGAGGAUAUCGAUGGAAACCAUACUGUCGAGAAGGCCCAUGUC | 51.8 | 18 |  | 
GGAAAACAUGAGGAUCACCCAUGUGAGGAUAUCGAUGUCCACCCACCCGUGCGGGACUCGAGAAGGCACUUGGA |  |  | 44.4 | 148
GGAAAACAUGAGGAUCACCCAUGUGAGGAUAUCGAUGUCCACCCUCCCGUGCGGGACUCGAGAAGGCACUUGGA |  |  | 50.9 | 56.4
GGAAACUACGAGAAGGACAUGUGGUCCUUCAGUUACAUGAGGAUCACCCAUGUAGGAUAUCGUAGUUUCAGGAUCGUGAGAUCU |  |  | 35.4 | 13.7
GGAAAGUGAGGAUAUGGUAAUUUAAUUAUUAAUUAAUUAAUCCAGAAGGCACAUGAGGAUCACCCAUGUAAAGG |  |  | 35.9 | 61.4
GGAAAUCAUGUAGGAUAUGCAUGGCGAAGCUACGCAGAAGGACAUGAGGAUCACCCAUGUUAUAGCGUCCGUGAAAGGAUGCAA |  |  | 39.7 | 120
GGAACCGCUCAGAAGGACAUGAGGAUCACCCAUGUAGGAUAUGACUCGGUCUUUACGUGGCGCCCUGCAUCAUCGUUAUCUGCU | 165 | 23.1 |  | 
GGAACUCAUGUAGGAUAUGCAUGGCGAAGCUACGCAGAAGGACAUGAGGAUCACCCAUGUUCUAGCGUCUGGAUACAGAUGCAA |  |  | 169 | 130
GGAAGCUCAACGGAGCUAAGGUAGAAGGAUAUCCACGGCUAUAUCCACAUGAGGAUCACCCAUGUGGAGAAGGUCUAUCUUAAG |  |  | 5.83 | 10.4
GGAAUAAAUGCAGGAUAUACGUGGAAAGCUUUCAACAUGAGGAUCACCCAUGUAGAAGGGCAUCUCCCGACCGAAGCGGAUCUC |  |  | 5.8 | 6.27
GGAAUUAAGGGAGGAUAUAGGCGACAUGAGGAUCACCCAUGUACGGAGGGCUCUUCCCGUGUUCACUAGAAGGCCCAUGUUACC |  |  | 16.5 | 73.7
GGACCGCUUAGAAUUAGCGGCCGGCAGGAUAUGACAUGAGGAUCACCCAUGUGAACUCCAUUGGGUCAGAAGGGCCACGACACA |  |  | 23.9 | 86.4
GGACGUCACAUUAACAUGAGGAUCACCCAUGUCAAAAGACAUGAGGAUAUGCAUCCUAAUUGGAUGCAGAAGGCAUGGACGUCC | 449 | 35 |  | 
GGACGUCGCAUAAACAUGAGGAUCACCCAUGUAACUAGACAUGAGGAUAUGGAUCCUAAUUGGAUCCAGAAGGUAUGGACGUCC | 298 | 200 |  | 
